This is an account of results in paper PMC10907882 (Pharmacology Research & Perspectives, 2024).

The conditions of data set [1]: twice‐daily dosing for 2 weeks; healthy elderly and patients with mild to moderate Alzheimer's disease; cited from earlier work.
In another data set the target is T1, rec human calpain‐2 (Homo sapiens, UniProt P17655).
T1 sequence (P17655 1-700): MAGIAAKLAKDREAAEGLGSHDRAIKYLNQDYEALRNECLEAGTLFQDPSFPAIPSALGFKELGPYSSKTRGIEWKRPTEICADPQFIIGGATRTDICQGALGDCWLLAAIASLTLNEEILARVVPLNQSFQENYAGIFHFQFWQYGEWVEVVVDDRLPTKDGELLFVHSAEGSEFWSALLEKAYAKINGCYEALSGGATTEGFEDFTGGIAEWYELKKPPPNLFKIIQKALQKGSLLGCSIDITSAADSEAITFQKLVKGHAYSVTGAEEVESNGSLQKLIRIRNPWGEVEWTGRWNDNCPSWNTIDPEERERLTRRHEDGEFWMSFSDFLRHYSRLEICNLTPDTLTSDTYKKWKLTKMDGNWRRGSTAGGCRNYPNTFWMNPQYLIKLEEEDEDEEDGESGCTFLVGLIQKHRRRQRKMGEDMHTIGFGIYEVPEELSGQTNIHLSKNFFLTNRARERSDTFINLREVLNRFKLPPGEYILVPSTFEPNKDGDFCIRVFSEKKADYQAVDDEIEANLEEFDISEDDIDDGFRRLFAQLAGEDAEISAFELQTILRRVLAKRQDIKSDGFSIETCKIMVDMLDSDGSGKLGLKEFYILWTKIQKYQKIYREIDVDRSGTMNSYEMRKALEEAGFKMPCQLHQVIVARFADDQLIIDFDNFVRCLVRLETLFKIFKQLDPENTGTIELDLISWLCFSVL
Nature of the data set: In vitro calpain assay. The format is biochemical. Put shortly:
(§1)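 Enzymes were purified human erythrocyte calpain-1 (8 μg) or bacterially expressed recombinant human calpain-2. Buffer was 60 mM imidazole-HCl pH 7.3 with 5 mM CaCl₂, 5 mM cysteine, 2.5 mM β-mercaptoethanol, 0.5 mM Suc-Leu-Tyr-AMC and test compound (0–20 μM). Reactions were started with enzyme and run at 30°C for 15 min, reading AMC fluorescence (380/450 nm) every 30 s. IC50 came from sigmoidal fits of linear rates; Ki from mean IC50 assuming competitive binding.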

The target of another data set is T2, human calpain‐1 (Homo sapiens, UniProt P07384).
T2 sequence (P07384 1-714): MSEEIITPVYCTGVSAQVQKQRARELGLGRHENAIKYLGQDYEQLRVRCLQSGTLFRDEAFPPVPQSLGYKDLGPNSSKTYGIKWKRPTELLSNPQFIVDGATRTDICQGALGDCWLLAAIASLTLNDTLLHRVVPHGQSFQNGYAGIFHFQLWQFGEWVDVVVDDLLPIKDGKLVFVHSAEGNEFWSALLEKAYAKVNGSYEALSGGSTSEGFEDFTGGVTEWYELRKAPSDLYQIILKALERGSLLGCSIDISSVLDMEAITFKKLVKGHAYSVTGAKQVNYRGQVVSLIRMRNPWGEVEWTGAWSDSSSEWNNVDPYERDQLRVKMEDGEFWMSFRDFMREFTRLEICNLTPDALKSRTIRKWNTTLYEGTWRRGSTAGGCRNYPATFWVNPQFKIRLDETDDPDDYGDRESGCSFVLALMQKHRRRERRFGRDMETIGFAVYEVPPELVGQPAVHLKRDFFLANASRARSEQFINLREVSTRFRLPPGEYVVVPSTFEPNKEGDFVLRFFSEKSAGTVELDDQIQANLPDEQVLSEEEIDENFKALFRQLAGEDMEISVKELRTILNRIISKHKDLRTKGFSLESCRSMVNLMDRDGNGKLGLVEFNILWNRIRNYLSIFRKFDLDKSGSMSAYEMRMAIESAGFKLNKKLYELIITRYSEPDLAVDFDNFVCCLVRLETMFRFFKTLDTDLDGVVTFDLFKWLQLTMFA
T2 sequence (P04632 1-268 partner): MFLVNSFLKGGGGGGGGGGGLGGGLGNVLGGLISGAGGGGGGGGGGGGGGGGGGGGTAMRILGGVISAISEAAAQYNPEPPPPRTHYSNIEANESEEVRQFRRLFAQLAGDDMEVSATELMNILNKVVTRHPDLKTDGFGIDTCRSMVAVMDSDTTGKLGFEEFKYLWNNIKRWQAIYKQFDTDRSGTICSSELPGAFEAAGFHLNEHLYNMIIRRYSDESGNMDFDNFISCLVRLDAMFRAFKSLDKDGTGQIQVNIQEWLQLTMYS
In words: In vitro calpain assay. The following applies: read-out: K i for human calpain‐1; purified human calpain‐1; means ± SEM of three experiments or single experiment. The format is biochemical. Put shortly: as §1

The test system of another data set is calpain‐2. The following applies: reported; cited from earlier work.
The target of another data set is T3, mouse calpain‐1 (Mus musculus, UniProt O35350).
T3 sequence (O35350 1-713): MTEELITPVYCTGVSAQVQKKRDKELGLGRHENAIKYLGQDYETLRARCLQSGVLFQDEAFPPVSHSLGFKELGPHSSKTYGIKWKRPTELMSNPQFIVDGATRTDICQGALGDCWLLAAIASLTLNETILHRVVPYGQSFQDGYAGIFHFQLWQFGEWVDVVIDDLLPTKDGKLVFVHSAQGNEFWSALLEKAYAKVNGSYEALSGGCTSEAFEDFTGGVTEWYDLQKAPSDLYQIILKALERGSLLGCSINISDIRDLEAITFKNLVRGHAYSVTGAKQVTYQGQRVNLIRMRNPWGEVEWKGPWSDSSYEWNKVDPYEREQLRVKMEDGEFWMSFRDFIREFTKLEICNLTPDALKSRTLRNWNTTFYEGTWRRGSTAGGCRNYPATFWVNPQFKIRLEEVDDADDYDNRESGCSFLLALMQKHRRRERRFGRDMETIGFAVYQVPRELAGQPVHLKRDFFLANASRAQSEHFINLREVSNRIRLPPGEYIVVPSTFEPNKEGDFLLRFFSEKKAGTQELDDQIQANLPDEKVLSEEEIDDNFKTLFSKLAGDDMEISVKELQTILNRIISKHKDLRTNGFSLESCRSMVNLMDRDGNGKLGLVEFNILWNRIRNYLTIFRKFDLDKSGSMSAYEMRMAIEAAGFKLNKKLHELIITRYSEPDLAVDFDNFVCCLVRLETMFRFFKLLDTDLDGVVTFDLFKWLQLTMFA
T3 sequence (O88456 1-268 partner): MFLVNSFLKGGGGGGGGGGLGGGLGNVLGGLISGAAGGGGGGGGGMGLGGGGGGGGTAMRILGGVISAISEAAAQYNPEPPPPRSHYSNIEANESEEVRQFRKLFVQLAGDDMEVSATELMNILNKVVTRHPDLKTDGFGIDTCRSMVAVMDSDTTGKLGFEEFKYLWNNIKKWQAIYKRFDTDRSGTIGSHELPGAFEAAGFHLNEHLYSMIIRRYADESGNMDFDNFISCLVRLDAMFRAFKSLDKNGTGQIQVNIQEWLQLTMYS
In words: Ex‐vivo calpain assay, mouse pons‐cerebellum membrane fractions, 20 μM calcium. The format is biochemical. Particulars: read-out: IC50 for mouse calpain‐1, endogenous brain calpain‐1, membrane fractions. Put shortly:
(§2)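 Membrane fractions from mouse pons-cerebellum were resuspended in 60 mM imidazole-HCl pH 7.3 with 5 mM cysteine and 2.5 mM β-mercaptoethanol and exposed to test compound concentrations. Calpain-1 was assayed in wild-type membranes with 20 μM calcium. Calpain-2 was assayed in calpain-1 knockout membranes with 2 mM calcium. Substrate was Suc-Leu-Tyr-AMC (0.5 mM). Two experiments.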

The target of the next data set is T4, mouse calpain‐2 (Mus musculus, UniProt O08529).
T4 sequence (O08529 1-700): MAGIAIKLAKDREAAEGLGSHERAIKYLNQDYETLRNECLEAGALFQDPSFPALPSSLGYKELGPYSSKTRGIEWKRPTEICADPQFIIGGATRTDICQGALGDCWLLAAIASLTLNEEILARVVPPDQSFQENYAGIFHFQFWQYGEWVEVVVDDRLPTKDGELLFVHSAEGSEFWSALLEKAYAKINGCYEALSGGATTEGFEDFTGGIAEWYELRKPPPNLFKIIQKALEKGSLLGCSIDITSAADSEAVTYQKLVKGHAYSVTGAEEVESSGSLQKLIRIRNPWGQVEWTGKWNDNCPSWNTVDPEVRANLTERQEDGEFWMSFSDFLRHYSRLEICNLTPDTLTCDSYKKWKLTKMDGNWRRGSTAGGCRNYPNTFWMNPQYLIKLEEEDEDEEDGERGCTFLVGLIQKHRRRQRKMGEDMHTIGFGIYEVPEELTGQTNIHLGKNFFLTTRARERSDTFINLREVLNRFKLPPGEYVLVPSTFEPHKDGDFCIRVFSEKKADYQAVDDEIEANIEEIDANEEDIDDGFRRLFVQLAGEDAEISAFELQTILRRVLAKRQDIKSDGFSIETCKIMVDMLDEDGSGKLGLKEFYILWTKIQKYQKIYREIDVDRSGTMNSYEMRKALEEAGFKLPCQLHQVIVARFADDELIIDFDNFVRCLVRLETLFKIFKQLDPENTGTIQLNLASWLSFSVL
T4 sequence (O88456 1-268 partner): T3 sequence (O88456 1-268 partner)
In words: Ex‐vivo calpain assay, mouse pons‐cerebellum membrane fractions, 2 mM calcium. The format is biochemical. The following applies: mouse brain enzymes. Put shortly:
as §2

The structures appear in SMILES notation.

As to `O=C(NC1CC1)C(=O)C(Cc1ccccc1)NC(=O)[C@H]1CCC(=O)N1Cc1ccccc1` (stereo partly shown) [ABT‐957], the “adverse effects in Phase I” value in data set [1] is given as “did not result in significant adverse effects”.

On to `CCC(NC(=O)[C@H](CC(C)C)NC(=O)OCc1ccccc1)C(=O)C(=O)NCc1cc(OC)cc(OC)c1` (stereo partly shown) [Compound C2I, Z‐Leu‐Abu‐CONH‐CH2‐C6H3(3,5‐(OMe)2)], for which the “Ratio 1/2 (K i calpain‐1 / calpain‐2)” value on rec human calpain‐2 (human enzymes) is listed as 2.3. Also, the Ki is 55 ± 7 nM on rec human calpain‐2 (read-out: K i for rec human calpain‐2, recombinant human calpain‐2, means ± SEM of three experiments or single experiment) and 124 ± 6 nM on human calpain‐1. In the data set on calpain‐2, the “difference in K i values for calpain‐2 vs calpain‐1” value is given as 100 fold. In addition, at mouse calpain‐1, the IC50 worked out at 1130 nM. Further, the “Ratio 1/2 (IC50 calpain‐1 / calpain‐2)” value on mouse calpain‐2 was found to be 26.
